Source: PMC3400539 (Journal of Computer-Aided Molecular Design, 2011)
Where two headings read alike, the source gives them in different places.

Columns and labels:
[1] = system: BRCA1(BRCT) (six his-tagged, amino acids 1646–1859); details: cited from earlier work; for ΔGexp (binding free energy): Table 1; for ΔG (Exp): Table 2, brackets = error of the mean
[2] = system: BRCA1(BRCT) (six his-tagged, amino acids 1646–1859); experiment: Isothermal titration calorimetry; format: binding
Method in brief: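 His6-BRCA1 BRCT (aa 1646–1859) was expressed in E. coli BL21(DE3) RIL (1 mM IPTG), Ni-affinity purified, and dialysed into 50 mM KH2PO4 pH 7.2. Peptides were quantified by amino acid analysis, freeze-dried and redissolved in the same buffer. At 25°C, 100–900 µM peptide was titrated into 10–30 µM protein: 3 µL, then 29 × 10 µL, 3 min apart, 307 rpm. Peptide-into-buffer heats were subtracted and the data integrated.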

[3] = isothermal calorimetric data, ref [9]

Row | Substance | ΔGexp (binding free energy) ([1]; T1–T4, ref [9]) | ΔG (Exp) ([1]; ref [9]) | further results
1 | Ac-EPTF-CONH2 [Peptide T4] | No binding | no binding | binding to BRCA1(BRCT) found experimentally ([1]; in words, ref [9]): does not bind
2 | Ac-Nap-pSPTF-CONH2 [Peptide P7] | – | – | ΔΔG, increase in binding affinity compared to T1 ([2]; P7 vs T1, ITC): 0.3 kcal/mol; ΔG (Exp) ([2]; Table 2, brackets = error of the mean, ITC, 25°C, 50 mM KH2PO4 pH = 7.2): −7.8 (0.1) kcal/mol
3 | Ac-pSATF-CONH2 [Peptide T2] | -6.7 kcal/mol | −6.7 (0.3) kcal/mol | –
4 | Ac-pSPAF-CONH2 [Peptide T3] | -5.9 kcal/mol | −5.9 (0.2) kcal/mol | loss in binding affinity caused by Thr→Ala mutation (vs T1) [1, 3]: 1.6 kcal/mol
5 | Ac-pSPTF-CONH2 [Peptide T1] | -7.5 kcal/mol | −7.5 (0.2) kcal/mol | –
6 | Ac-pSPVF-CONH2 [Peptide T5] | – | – | ΔGexp (binding free energy) ([1]; T5, ref [18]): -7.8 kcal/mol; ΔG (Exp) ([1]; ref [18]): −7.8 (0.1) kcal/mol; enhancement of binding by Val mutation (vs T1) [1, 3]: 0.3 kcal/mol; binding affinity compared with T1 (in words) ([1]; isothermal calorimetric study, ref [18]): practically the same binding affinity
